The results in this text go back to ChEMBL document CHEMBL4376862, “Synthesis and evaluation of novel chlorophyll a derivatives as potent photosensitizers for photodynamic therapy” (Eur J Med Chem, 2020).

The source made the active and inactive calls. The calls are words filed in the database; no cut-off is given here.

The test system of data set [1] is A549. Description: Photodynamic antitumor activity against human A549 cells xenografted in BALB/c nude mouse assessed as necrosis leukocyte infiltration at 0.3 mg/kg, iv incubated for 24 hrs followed by laser light irradiation at 120 J/cm2 measured 24 hrs post light irradiation by H and E staining based histopathological analysis. In kind it is functional, organism-based. The method in brief:
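Tumors from PDT-treated A549 xenograft mice (0.3 mg/kg i.v., 650 nm laser 120 J/cm2 at 24 h) excised, fixed in 4% formaldehyde in PBS, paraffin-embedded, sectioned, H&E stained.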
(In general: In xenograft studies the graft and the host belong to different species.)

Data set [2] relates to A549. Description: Photodynamic antitumor activity against human A549 cells xenografted in BALB/c nude mouse assessed as reduction in tumor volume at 0.3 mg/kg, iv incubated for 24 hrs followed by laser light irradiation at 120 J/cm2 measured up to 14 days. It is filed as functional, organism-based. A digest of the protocol: (§1)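 Male BALB/c nude mice (5–6 weeks, 14–16 g) given 2×10^6 A549 cells s.c. in 0.2 mL PBS; at 6–7 mm tumors randomized into ten groups; drug via tail vein, 650 nm diode laser 120 J/cm2 at 180 mW/cm2 24 h later; caliper volume a×b²/2, followed 14 days.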

A short description of data set [3]: Induction of ROS generation in DMF solution assessed as slope of the photodegradation rate of DPBF at 2 uM followed by irradiation measured every 10 secs by spectrophotometric analysis. In kind it is functional.
Data set [4] can be described thus: Drug uptake in human A549 cells incubated upto 24 hrs by fluorescence spectrophotometer analysis. Particulars: a549, 24 h. In kind it is ADME, cell-based. A digest of the protocol: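 A549 cells (F-12K, 10% FBS, 37 °C, 5% CO2) grown in 24 wells and exposed to photosensitizer for 0.5, 1, 2, 4, 8, 12 or 24 h; cells harvested by digestion, fluorescence read on a spectrophotometer.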

A short description of data set [5]: Drug uptake in BALB/c nude mouse xenografted with A549 cells assessed as drug level in brain at 0.3 mg/kg, iv measured at 12 hrs by fluorescence assay. In kind it is ADME, organism-based. The settings on record: in vivo. The method in brief: (§2)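 A549 tumor-bearing mice dosed via tail vein (1 mg/kg in methods; 0.3 mg/kg in text) at tumors ~150–170 mm3, n = 3; whole-body imaging 0–24 h; at 6 and 12 h mice killed, heart, liver, spleen, lung, kidney, brain, tumor imaged ex vivo, excitation 420 nm, emission 650 nm.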

Data set [6] concerns A549. In words: Phototoxicity in human A549 cells assessed as reduction in cell viability in presence of irradiation with laser light at 1 J/cm2 by fluorescence microscopic method relative to control. It is filed as functional. A digest of the protocol: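 A549 cells were grown in F-12K with 10% FBS at 37 °C in 5% CO2. Cells were treated with photosensitizer and exposed to 650 nm laser at 0 or 1 J/cm2, with a laser-alone group. Viable cells were then stained with calcein (green) and nuclei with DAPI (blue), and imaged by fluorescence microscopy.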

Data set [7] in a line: Octanol/water partition coefficient, logP of compound by shake flask method. It is filed as physicochemical. A digest of the protocol: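 Shake-flask method: equilibrium concentrations in octanol and water measured by UV-vis absorbance; log P taken as log of octanol/water concentration ratio (mg/L).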
Data set [8] relates to Cavia porcellus. In words: Phototoxicity in guinea pig assessed as change in right ear weight 4.5 mg/kg, iv followed by 10 mW/cm2 light irradiation for 10 mins measured after 1 day of light irradiation (reference value: 40.4 +/- 2.4 mg). It is filed as organism-based. The settings on record: in vivo.
In data set [9] the test system is Cavia porcellus. Description: Phototoxicity in guinea pig assessed as change in back skin at 4.5 mg/kg, iv in presence of 10 mW/cm2 light irradiation for 10 mins measured after 1day of light irradiation by H and E staining based microscopic analysis. It is filed as organism-based. The settings on record: in vivo.
Data set [10] relates to Cavia porcellus. In words: Phototoxicity in guinea pig assessed as change in left ear weight 4.5 mg/kg, iv followed by 10 mW/cm2 light irradiation for 10 mins measured after 1 day of light irradiation (reference value: 39.2 +/- 1.8 mg). In kind it is organism-based. The settings on record: in vivo.
For data set [11], the system named is A549. Description: Photodynamic antitumor activity against human A549 cells xenografted in BALB/c nude mouse assessed as decrease in tumor weight at 0.3 mg/kg, iv followed by laser light irradiation at 120 J/cm2 measured after 14 days. It is filed as functional. A digest of the protocol: as §1
Data set [12] can be described thus: Drug uptake in BALB/c nude mouse xenografted with A549 cells assessed as drug level in heart at 0.3 mg/kg, iv measured at 12 hrs by fluorescence assay. It is filed as ADME, organism-based. Particulars: in vivo. The method in brief:
as §2

A short description of data set [13]: Drug localization in mitochondria of human A549 cells at 1 uM after 4 hrs by mito-tracker green based fluorescence microscopic method. In kind it is ADME. Particulars: a549, 4 h. A digest of the protocol: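 A549 cells on coverslips at 1×10^4 cells/mL exposed to […] (so in the source) photosensitizer in complete medium for 4 h, washed, fixed in 4% paraformaldehyde 20 min, then probed 30 min at 37 °C with Mito-Tracker Green, Lyso-Tracker Blue or ER-Tracker Green; fluorescence microscopy, three repeats, minimal ambient light.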

The nature of data set [14]: Dark toxicity in human A549 cells assessed as reduction in cell viability incubated under dark for 24 hrs measured after 48 hrs by MTT assay. In kind it is cell-based. The settings on record: read-out: TC50. A digest of the protocol:
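A549 cells seeded at 5×10^4 cells/100 µL per well for 24 h, treated in the dark with […] (so in the source) for 24 h; MTT added 4 h, absorbance 570 nm, 48 h later; viability as OD treated/OD control; triplicate, mean ± SD.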
(In general: Formazan colour is commonly taken as a measure of viable cells.)

Data set [15] has as its system A549. In words: Cytotoxicity against human A549 cells assessed as apoptotic lesions in absence of light by fluorescence microscopic method. It is filed as cell-based.
Data set [16] relates to A549. Description: Phototoxicity against human A549 cells assessed as reduction in cell proliferation irradiated with 1 J/cm2 of 650 nanometer laser light preincubated for 24 hrs measured after 48 hrs by MTT assay. In kind it is functional, cell-based. Particulars: A549, light or radiation study. The method in brief:
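A549 cells seeded 5×10^4 cells/100 µL per well, given […] for 24 h, then 650 nm semiconductor laser at 1 J/cm2 (25 mW/cm2, 40 s); MTT 4 h, absorbance 570 nm; viability vs control; triplicate, mean ± SD.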

Data set [17] is described as follows: Induction of ROS generation in DMF solution assessed as ROS quantum yield at 2 uM followed by irradiation measured every 10 secs by spectrophotometric analysis. It is filed as functional.
Data set [18] relates to A549. In words: Photodynamic antitumor activity against human A549 cells xenografted in BALB/c nude mouse at 0.15 mg/kg, iv followed by laser light irradiation at 120 J/cm2 measured after 14 days. In kind it is functional, organism-based. The method in brief:
as §1

Data set [19] concerns Cavia porcellus. In words: Phototoxicity in guinea pig assessed as change in auricles of left ear at 4.5 mg/kg, iv in presence of 10 mW/cm2 light irradiation for 10 mins measured after 1day of light irradiation by H and E staining based microscopic analysis. Particulars: in vivo. In kind it is organism-based.
For data set [20], the system named is Mus musculus. Description: Phototoxicity in ICR mouse assessed as change in exposed neck skin 0.45 mg/kg, iv in presence of 10 mW/cm2 light irradiation for 10 mins upto 7 days measured after 1day of light irradiation by H and E staining based microscopic analysis. Particulars: in vivo. In kind it is organism-based.
The subject of data set [21] is Mus musculus. In words: Phototoxicity in ICR mouse assessed as ear weight at 0.45 mg/kg, iv followed by 10 mW/cm2 light irradiation for 10 mins at 1 day after drug challenge measured after 1 day of light irradiation (reference value: 12.6 +/- 1.2 mg). In kind it is organism-based. The settings on record: in vivo.
Data set [22] can be described thus: Drug uptake in BALB/c nude mouse xenografted with A549 cells assessed as drug level in liver at 0.3 mg/kg, iv measured upto 12 hrs by fluorescence assay. It is filed as ADME, organism-based. Particulars: in vivo. The method in brief:
as §2

Usually logP stands for a log measure of how a compound divides between an organic and an aqueous phase. Read a low logP as lower lipophilicity. A word on the IC50: it is the point on the concentration scale where inhibition reaches its midpoint. As for `CCC1=C(C)c2cc3[nH]c(cc4nc(c5c6[nH]c(cc1n2)c(C)c6C(=O)C5)[C@@H](CCC(=O)NCC(=O)CCC(=O)O)[C@@H]4C)c(C)c3C(C)OCCO` (some centres undefined), the result in [1], in data set [2] and in data set [18] was Active. Also, the K in data set [3] came to 0.027 s⁻¹. The Drug uptake entry is “Active” in data set [4]; “Not Active” in [5]; “Not Active” in data set [12]; “Active” in data set [13]; “Active” in data set [22]. For the same compound, the Activity in [6] is reported as 34.15%; in data set [8] it was 41.9 mg; in data set [9], “Non-Toxic”; in data set [10], 41.6 mg; in data set [11], 0.0296 g; in [15], “Non-Toxic”. Further, the values for the Activity result in [19], in data set [20] and in data set [21] were “Non-Toxic”, “Non-Toxic” and 13.3 mg, respectively. In [7], this compound showed a logP of 1.59. Moreover, the CC50 at 24 h in [14] is 8880 nM. For the same compound, in [16], the IC50 was found to be 990 nM. Moreover, the Ratio in [17] was 1.35.
With `CCCCOC(C)c1c(C)c2cc3nc(c4c5[nH]c(cc6nc(cc1[nH]2)C(C)=C6CC)c(C)c5C(=O)C4)[C@@H](CCC(=O)NCC(=O)CCC(=O)O)[C@@H]3C` (some centres undefined), the result in data set [1], in [2] and in data set [18] was Active. For the same compound, in [3], the K is 0.0313 s⁻¹. The Drug uptake entry in data set [4] is “Active”; in [5], “Not Active”; in data set [12] it was “Not Active”; in data set [13], “Active”; in data set [22] it was “Active”. For the same compound, the Activity is 30.69% in data set [6]; 43.6 mg in [8]; “Non-Toxic” in [9]; 42.3 mg in data set [10]; 0.0138 g in data set [11]; “Non-Toxic” in [15]. In addition, the figures for the Activity entry in data set [19], in data set [20] and in [21] were “Non-Toxic”, “Non-Toxic” and 12.9 mg, respectively. The compound also gave a logP in data set [7] of 2.36. In data set [14], the CC50 at 24 h came to 2010 nM. Also, the IC50 in data set [16] stood at 230 nM. Moreover, the Ratio in data set [17] was found to be 1.56.
